MrgX1 ag = activates human MrgX1 receptor signaling; actives 0.44% (n = 310,000); MrgX1-HEK293 cells, Fluo-4 calcium fluorescence, agonist mode; hits give high values; Q96LB2; AID 588627; B-score at 10 µM;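 active = calcium response B-score plate-corrected fluorescence ratio at least 3 library SD, with starting fluorescence B-score inside 5 SD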
Target sequence (Q96LB2 whole entry, looked up): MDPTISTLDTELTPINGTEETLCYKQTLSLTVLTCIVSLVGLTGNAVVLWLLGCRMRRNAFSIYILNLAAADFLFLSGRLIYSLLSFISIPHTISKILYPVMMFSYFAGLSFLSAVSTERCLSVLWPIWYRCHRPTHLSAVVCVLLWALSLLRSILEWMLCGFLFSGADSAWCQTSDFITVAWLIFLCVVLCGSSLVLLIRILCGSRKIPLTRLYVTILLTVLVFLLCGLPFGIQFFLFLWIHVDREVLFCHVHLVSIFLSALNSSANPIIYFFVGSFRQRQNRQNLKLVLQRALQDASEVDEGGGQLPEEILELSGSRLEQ
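Test system: Stable human MrgX1 HEK293 cell line | Schedule: Overnight plating before 1 h dye loading | Read-out basis: Baseline-normalised fluorescence change ratio, B-scored | Detection: Kinetic calcium dye fluorescence, Fluo-4 NW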
RGS4 inh = human RGS4 inhibition; P49798; HEK293 M3R/RGS4 inducible, Fluo-4 calcium flux; hits give high values; triggered by carbachol at its EC20; B-score at 10 µM; actives 0.45% (n = 310,000);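 active = B-score, a plate-corrected calcium signal, over three deviations above library mean, with baseline fluorescence within five deviations of library mean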;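 also: RGS4 expression induced by doxycycline in cells with stable M3 receptor; B-score is computed from the integrated fluorescence ratio over baseline after carbachol; higher B-score means a larger calcium signal and so more RGS4 inhibition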
Target sequence (P49798 whole entry, looked up): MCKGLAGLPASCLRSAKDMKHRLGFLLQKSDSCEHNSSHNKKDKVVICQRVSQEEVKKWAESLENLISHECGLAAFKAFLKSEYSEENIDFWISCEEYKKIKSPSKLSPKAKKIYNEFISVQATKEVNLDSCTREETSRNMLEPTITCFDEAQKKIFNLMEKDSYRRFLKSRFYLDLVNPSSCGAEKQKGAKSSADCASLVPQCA
MrgX1 allo act = human MrgX1 positive allosteric modulation, primary screen; B-score at 10 µM; actives 0.63% (n = 310,000); AID 588675; Q96LB2; MrgX1-HEK293, Fluo-4 calcium flux, FDSS; hits give high values;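 active = plate-corrected calcium response at least 3 library SD above typical, normal starting fluorescence, not activating the receptor alone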;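 also: compound read alongside a low EC10 to EC30 dose of BAM8-22 agonist; peak minus trough fluorescence over baseline measured at the second addition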
MrgX1 antag = blocks BAM8-22 activation of human MrgX1 receptor | Q96LB2 | MRGX1-HEK293 calcium flux, Fluo-4, BAM8-22 antagonism; hits give low values | B-score at 10 µM | actives 1.3% (n = 310,000);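 active = calcium-response B-score plate-corrected more than 3 library SD below zero, starting fluorescence within 5 deviations, no agonist response on first addition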;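 also: peak minus trough fluorescence over baseline after final BAM8-22 challenge near maximal dose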
RGS4 act = potentiators or activators of RGS4; HEK293 M3R/inducible RGS4, carbachol calcium flux Fluo4; hits give low values; B-score at 10 µM; actives 0.92% (n = 310,000); AID 463111;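 active = B-score of the integrated calcium signal more than 4 SD below the library mean, with starting fluorescence not abnormally high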;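 also: negative B-score means reduced calcium response which marks RGS4 activation or potentiation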
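Assay system: Inducible-RGS4 HEK293 cells carrying M3 receptor | Schedule: Compound preincubation 20 min at room temperature before agonist | Signal: Kinetic calcium fluorescence imaging with Fluo4-AM dye, 2 µM | Read-out basis: B score from integrated fluorescence ratio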
MrgX1 ag confirm = reconfirmed activator of human MrgX1 receptor signaling; activation, % at 10 µM; shares compounds with MrgX1 ag; MrgX1-HEK293, Fluo-4 calcium fluorescence, FDSS; actives 78% (n = 600);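 active = calcium signal rise, corrected for plate position, at least 3 library SD high, with starting brightness within 5 such deviations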
HEK293 Ca flux = counter-screen for MrgX1 antagonists: effect in parental HEK293 cells; Fluo-4 calcium fluorescence, FDSS; fluorescence ratio F(max-min)/F0 at 10 µM; actives 2% (n = 4,000); shares compounds with MrgX1 antag;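 active = duplicate-averaged calcium fluorescence ratio at least three times the standard deviation of buffer wells, a nonspecific response in parental cells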
HEK293 Ca counter = counter-screen for MrgX1 allosteric activators: effect in parental HEK293 cells | shares compounds with MrgX1 antag | parental HEK293 calcium flux, Fluo-4 fluorescence ratio; hits give high values | fluorescence ratio F(max-min)/F0 at 10 µM | actives 0.4% (n = 4,000);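 active = calcium fluorescence ratio, averaged over duplicates, at least 3 SD of the buffer-well ratio, meaning a nonspecific response in receptor-free cells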;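 also: untransfected parental HEK293 lacking MrgX1 used as counterscreen for MrgX1 allosteric activators; fluorescence change taken during the second addition on a kinetic imager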
HEK293 Ca cntr2 = MrgX1 activator counter-screen hit in parental HEK293 cells; shares compounds with MrgX1 antag; Fluo-4 calcium fluorescence (FDSS); hits give high values; fluorescence ratio F(max-min)/F0 at 10 µM; actives 8.7% (n = 4,000);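 active = calcium fluorescence ratio at least three times the spread of buffer wells, meaning a non-specific response in parental cells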
Starred values were filed as active, the others as inactive; i = inactive; nt = not tested or not shown. In the library only some 3.5% were active in any assay of this set; here they are far more common.

SMILES	MrgX1 ag	RGS4 inh	MrgX1 allo act	MrgX1 antag	RGS4 act	MrgX1 ag confirm	HEK293 Ca flux	HEK293 Ca counter	HEK293 Ca cntr2
CN1N=C(C(C)(C)C)CSC1=Nc1ccccc1	i	i	i	i	i	nt	nt	nt	nt
CC(=O)c1ccc(C(=O)N2CCc3c([nH]c4ccccc34)C2c2cccc(C)n2)s1 (configuration not stated)	i	i	i	i	i	nt	nt	nt	nt
CCSc1nnc(-c2cc(Br)ccc2N=Cc2c(C)[nH]n(-c3ccccc3)c2=O)c(=O)[nH]1	71*	i	i	i	i	109%*	i	i	61*
Fc1cccc(Cl)c1CN1CCN(c2nc3ccccc3s2)CC1	31*	i	i	i	i	224%*	i	i	i
CC(C)Cc1csc(NC(=O)c2ccc(Br)cc2)c1C(=O)O	45*	i	i	i	i	i	i	i	i
COc1ccc(-c2cn[nH]c2-c2ccc(O)cc2O)cc1	i	i	i	i	i	nt	nt	nt	nt
CC1(C)CC(=O)C(C(c2cc([N+](=O)[O-])ccc2Cl)C2C(=O)CC(C)(C)CC2=O)C(=O)C1	i	i	i	i	i	nt	nt	nt	nt
Cc1cc(OC(=O)c2ccccc2)n(CCC#N)n1	38*	i	i	i	i	195%*	i	i	i
O=C(/C=C/c1ccccc1)NC(=S)NNC(=O)Cc1cccs1	71*	i	i	i	i	262%*	i	i	73*
CCOC(=O)CC(=O)CSc1nc2ccc(C)cc2cc1C#N	54*	nt	i	i	nt	367%*	i	i	75*
Cc1ccc(-n2nc3c(=O)n(CC(=O)NCCc4ccccc4C)nc(C)c3c2C)cc1	i	i	i	i	i	nt	nt	nt	nt
Cc1cc(N2CCCCC2)nc(N)n1	101*	i	i	i	i	520%*	i	i	123*
Cc1c(C(C)NC(=O)c2cc(COc3cccc4cnccc34)on2)cnn1C (configuration not stated)	i	i	i	i	i	nt	nt	nt	nt
CCOc1ccc(N=c2scc(-c3ccccc3)n2CCO)cc1	i	i	i	i	i	nt	nt	nt	nt
COc1ccc(-c2csc(NC(=O)CS(=O)(=O)c3ccc(F)cc3)n2)cc1OC	55*	i	i	i	i	i	i	i	i
CCn1c(=O)c(C(=O)CN2CCN(S(=O)(=O)c3ccccc3)CC2)c(N)n(Cc2ccccc2)c1=O	27*	i	i	i	i	188%*	i	i	i
COc1ccc2c(c1OC)C(=O)OC2Nc1nc(-c2cc3ccccc3oc2=O)cs1 (configuration not stated)	i	i	i	i	i	nt	nt	nt	nt
CCCCCCCNC(=O)C1(CC2CC(c3ccc(Cl)cc3)=NO2)CCN(C(=O)C2(C)CC2)CC1 (configuration not stated)	i	i	i	i	i	nt	nt	nt	nt
Cc1ccc(-c2cc3ccccc3nc2N)cc1	43*	i	i	i	i	220%*	i	i	i
CNc1nc(NCc2ccccc2)c2ccccc2n1	76*	i	i	i	i	253%*	i	i	i
COc1ccc(NC(=S)N(CCN2CCOCC2)C2CCN(C(C)=O)CC2)cc1Cl	69*	i	i	i	i	i	i	i	i
CC(C)CC(=O)OCc1cn(-c2ccccc2)nn1	i	i	i	i	i	nt	nt	nt	nt
COc1ccc(-c2csc(NC(=O)CCN3C(=O)C4CC=CCC4C3=O)n2)cc1OC (configuration not stated)	45*	i	i	i	-7.3*	i	i	i	i
O=C(COc1ccccc1)N1CCN(C(=O)c2ccccc2F)CC1	i	i	i	i	i	nt	nt	nt	nt
O=C(Nc1ccon1)c1csc2c1CCCC2	i	i	i	i	i	nt	nt	nt	nt
SMILES	MrgX1 ag	RGS4 inh	MrgX1 allo act	MrgX1 antag	RGS4 act	MrgX1 ag confirm	HEK293 Ca flux	HEK293 Ca counter	HEK293 Ca cntr2
C=CCN(C(=O)CNC(=O)c1cccs1)C(C(=O)NC1CCCCC1)c1cccnc1 (configuration not stated)	i	i	i	i	i	nt	nt	nt	nt
CCN1CCN(C(=O)CN(c2cc(OC)ccc2OC)S(C)(=O)=O)CC1	i	i	i	i	i	nt	nt	nt	nt
Nc1ncccc1OCc1ccc(Cl)c(Cl)c1	41*	i	i	i	i	172%*	i	i	i
CCN(c1ccc(NC(=O)c2ccc(N3CCCC3=O)cc2)cc1)C(C)C	i	i	i	i	i	nt	nt	nt	nt
CCn1cnc2cc(NCc3ccc(Br)cc3)ccc21	34*	i	i	i	i	197%*	i	i	i
COc1cccc(/C=N/NC(=O)CN2CC(c3ccccc3)CC2=O)c1OC (configuration not stated)	i	i	i	i	i	nt	nt	nt	nt
COC(=O)c1c(Cl)c2n3ccccc3c(C)c(-c3ccccc3)c-2c1C(=O)OC	27*	i	i	i	i	i	i	i	i
CC(=Nc1cccc(O)c1)c1sc2ccccc2c1O	28*	i	i	i	i	144%*	i	i	i
O=C(COC(=O)c1ccc(Br)cc1)Nc1ccccc1Br	i	i	i	i	i	nt	nt	nt	nt
COc1ccccc1NC(=O)NCCN1CCCCC1	i	i	i	i	i	nt	nt	nt	nt
CCc1nc(N)nc(N)c1-c1ccc(Cl)cc1	28*	i	i	i	i	i	i	i	i
CC(CC(=O)Nc1nc2ccccc2[nH]1)n1ccnc1 (configuration not stated)	i	i	i	i	i	nt	nt	nt	nt
CCN(C(=O)CN1C(=O)NC2(CCc3ccccc32)C1=O)C1CCCCC1 (configuration not stated)	i	i	i	i	i	nt	nt	nt	nt
COC(=O)CSc1nc(N)c(C#N)c(-c2ccco2)c1C#N	i	i	i	i	i	nt	nt	nt	nt
COc1ccccc1CC(=O)Nc1ccc(Cl)cc1C(=O)O	i	i	i	i	i	nt	nt	nt	nt

Compound activity as filed in PubChem.
